High-throughput results as filed in PubChem.
MrgX1 agonist – agonists of human MrgX1 receptor; Q96LB2; MrgX1-HEK293 cells, Fluo-4 calcium fluorescence, agonist mode; active compounds read high; B-score at 10 µM; 310,000 tested, 0.44% active; AID 588627;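 active = calcium response B-score plate-corrected fluorescence ratio at least 3 library SD, with starting fluorescence B-score inside 5 SD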
Target sequence (Q96LB2 whole entry, looked up): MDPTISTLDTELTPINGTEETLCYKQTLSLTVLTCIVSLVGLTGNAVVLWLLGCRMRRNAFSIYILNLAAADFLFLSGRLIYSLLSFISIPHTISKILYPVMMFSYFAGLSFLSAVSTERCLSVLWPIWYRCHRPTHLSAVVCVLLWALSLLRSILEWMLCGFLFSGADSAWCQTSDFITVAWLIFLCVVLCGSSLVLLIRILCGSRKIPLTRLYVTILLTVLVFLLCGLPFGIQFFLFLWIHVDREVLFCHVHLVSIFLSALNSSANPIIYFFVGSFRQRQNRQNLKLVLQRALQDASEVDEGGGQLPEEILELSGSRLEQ
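Material: MrgX1-expressing HEK293 cells / Dosing: compound as first of three additions / Incubation: overnight seeding, then 1 h dark dye loading / Signal: Fluo-4 NW calcium fluorescence / Evaluation: B-scored fluorescence response ratio / Benchmarks: positive and negative control wells on each plate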
RGS4 inh – inhibitors of human RGS4; P49798; HEK293 M3R/RGS4 inducible, Fluo-4 calcium flux; active compounds read high; triggered by carbachol at its EC20; B-score at 10 µM; 310,000 tested, 0.45% active;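 active = B-score, a plate-corrected calcium signal, over three deviations above library mean, with baseline fluorescence within five deviations of library mean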;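 also: RGS4 expression induced by doxycycline in cells with stable M3 receptor; B-score is computed from the integrated fluorescence ratio over baseline after carbachol; higher B-score means a larger calcium signal and so more RGS4 inhibition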
RGS4 pot – potentiators or activators of RGS4; HEK293 M3R/inducible RGS4, carbachol calcium flux Fluo4; active compounds read low; B-score at 10 µM; 310,000 tested, 0.92% active;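 active = B-score of the integrated calcium signal more than 4 SD below the library mean, with starting fluorescence not abnormally high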;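 also: negative B-score means reduced calcium response which marks RGS4 activation or potentiation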
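test system = HEK293 cells with stable M3R and inducible RGS4 | schedule = recording 10 s baseline at 1 Hz, 100 s post-agonist | technique = Fluo4-AM (2 µM) calcium-flux fluorescence, kinetic read | measure = Agonist-evoked peak-minus-minimum fluorescence over baseline, integrated ratio, B score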
MrgX1 PAM – allosterically activates human MrgX1 receptor signaling; Q96LB2; MrgX1-HEK293, Fluo-4 calcium flux, FDSS; active compounds read high; B-score at 10 µM; 310,000 tested, 0.63% active; AID 588675;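 active = plate-corrected calcium response at least 3 library SD above typical, normal starting fluorescence, not activating the receptor alone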;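 also: compound read alongside a low EC10 to EC30 dose of BAM8-22 agonist; peak minus trough fluorescence over baseline measured at the second addition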
MrgX1 antag – human MrgX1 receptor antagonism, primary screen. Q96LB2. MRGX1-HEK293 calcium flux, Fluo-4, BAM8-22 antagonism; active compounds read low. B-score at 10 µM. 310,000 tested, 1.3% active. AID 588676;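 active = calcium-response B-score plate-corrected more than 3 library SD below zero, starting fluorescence within 5 deviations, no agonist response on first addition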;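 also: peak minus trough fluorescence over baseline after final BAM8-22 challenge near maximal dose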
MrgX1 allo conf – human MrgX1 positive allosteric modulation, re-confirmation; shares compounds with MrgX1 PAM; MrgX1-HEK293, Fluo-4 calcium fluorescence, FDSS; activation (ratio percentage), % at 10 µM; 1,200 tested, 13% active;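 active = ratio at least 3 SD above the weak peptide control, stable starting fluorescence, no direct agonism earlier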;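 also: compound followed by low BAM8-22 agonist challenge near EC20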
HEK293 Ca flux – MrgX1 antagonist counter-screen hit in parental HEK293 cells. Fluo-4 calcium fluorescence, FDSS. fluorescence ratio F(max-min)/F0 at 10 µM. 4,000 tested, 2% active. shares compounds with MrgX1 antag;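 active = duplicate-averaged calcium fluorescence ratio at least three times the standard deviation of buffer wells, a nonspecific response in parental cells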
HEK293 Ca counter – counter-screen for MrgX1 allosteric activators: effect in parental HEK293 cells; fluorescence ratio F(max-min)/F0 at 10 µM; shares compounds with MrgX1 antag; 4,000 tested, 0.4% active; parental HEK293 calcium flux, Fluo-4 fluorescence ratio; active compounds read high; AID 624114;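 active = calcium fluorescence ratio, averaged over duplicates, at least 3 SD of the buffer-well ratio, meaning a nonspecific response in receptor-free cells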;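 also: untransfected parental HEK293 lacking MrgX1 used as counterscreen for MrgX1 allosteric activators; fluorescence change taken during the second addition on a kinetic imager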
HEK293 Ca cntr2 – MrgX1 activator counter-screen hit in parental HEK293 cells. shares compounds with MrgX1 antag. Fluo-4 calcium fluorescence (FDSS); active compounds read high. fluorescence ratio F(max-min)/F0 at 10 µM. 4,000 tested, 8.7% active. AID 624115;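 active = calcium fluorescence ratio at least three times the spread of buffer wells, meaning a non-specific response in parental cells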
* = called active by the depositor; i = inactive; . = no result given. Most compounds without a hit are left out; they make up all but 3.5% or so of the library.

SMILES | MrgX1 agonist | RGS4 inh | RGS4 pot | MrgX1 PAM | MrgX1 antag | MrgX1 allo conf | HEK293 Ca flux | HEK293 Ca counter | HEK293 Ca cntr2
COc1ccc(-c2cc(C(=O)N3CCCCC3)c3ccccc3n2)cc1OC | i | i | i | i | i | . | . | . | .
CNc1nc(Sc2ccccc2)cc(C(F)(F)F)n1 | i | i | i | 21.5* | i | i | i | i | i
CCN(CC)S(=O)(=O)c1cc(C(=O)Nc2ccc(Cl)cn2)ccc1C | i | i | i | 19.5* | i | 11.6%* | i | i | i
O=C(CSc1ccc(-c2ccncc2)nn1)N1CCCC1 | i | i | i | 12.5* | i | i | i | i | i
O=C(C1CCC(Cn2c(=S)[nH]c3ccccc3c2=O)CC1)N1CCOCC1 (stereo not drawn) | i | i | i | i | i | . | . | . | .
O=C(c1ccc(Br)cc1)N(c1ccccn1)C1CCCCC1 | i | i | i | 19* | i | i | i | i | i
CC(C)CNC(=O)c1ccccc1NC(=O)/C=C/c1cccc([N+](=O)[O-])c1 | i | i | i | i | i | . | . | . | .
O=S(=O)(c1ccccc1)N1N=C(c2cccs2)CC1c1ccc(F)cc1 (stereo not drawn) | i | i | i | i | i | . | . | . | .
CCOC(=O)C(=O)Nc1nnc(CCc2ccccc2)s1 | i | i | i | 7.72* | i | i | i | i | i
CC(=Nc1ccc(O)cc1)c1sc2ccccc2c1O | i | i | i | 38.8* | i | i | i | i | i
O=C(NC12CC3CC(CC(C3)C1)C2)c1ccccc1 | i | i | i | i | i | . | . | . | .
CS(=O)(=O)C1=NSC2=NC(=O)/C(=C\c3ccc(OS(=O)(=O)c4ccccc4)cc3)C(=N)N21 | i | i | i | 29.8* | i | 25.4%* | i | i | i
Cc1nc(Nc2ccccc2F)c2oc3ccccc3c2n1 | i | i | i | 6.96* | i | i | i | i | i
COc1ccc(NC(=O)CNC(=O)Cc2ccccc2)cc1 | i | i | i | i | i | . | . | . | .
Cn1c(-c2sccc2OCc2ccc(Cl)cc2Cl)n[nH]c1=S | i | i | i | 9.87* | i | i | i | i | i
CC(=O)c1ccc(NC(=O)C(C)OC(=O)c2ccc(NS(=O)(=O)c3ccc(F)c(F)c3)cc2)cc1 (stereo not drawn) | i | i | i | i | i | . | . | . | .
O=C(COc1ccc(Br)cc1)N(Cc1ccccc1)c1ccccn1 | i | i | i | i | i | . | . | . | .
Cc1cc(C)cc(NC(=S)NCCN2CCOCC2)c1 | i | i | i | i | i | . | . | . | .
Cc1ccc(NC(=O)N2CCCC2C(=O)Nc2ccc3c(c2)OCCO3)cc1 (stereo not drawn) | i | i | i | i | i | . | . | . | .
CCOc1ccc(NC(=O)c2ccccc2C(=O)c2ccccc2)cc1OCC | i | i | i | i | i | . | . | . | .
CCc1n[nH]c(=S)n1/N=C/C(C)=C\c1ccccc1 | i | i | i | 6.61* | i | i | i | i | i
